From PubChem BioAssay
Shown are actives, neighbours in structure and some others; about 2.9% of the full set was active somewhere.
SIRT5 block: sirtuin-5 (human) deacylase inhibition; Q9NXA8; Purified SirT5, succinyl-peptide AMC, trypsin-coupled fluorescence; inhibition, % at 15 µM; 330,000 compounds, 1.1% hits; AID 652115; in the data active means inhibition above about 15%; inconclusive means no clear call, values can overlap the other calls
Target sequence (Q9NXA8 whole entry, looked up): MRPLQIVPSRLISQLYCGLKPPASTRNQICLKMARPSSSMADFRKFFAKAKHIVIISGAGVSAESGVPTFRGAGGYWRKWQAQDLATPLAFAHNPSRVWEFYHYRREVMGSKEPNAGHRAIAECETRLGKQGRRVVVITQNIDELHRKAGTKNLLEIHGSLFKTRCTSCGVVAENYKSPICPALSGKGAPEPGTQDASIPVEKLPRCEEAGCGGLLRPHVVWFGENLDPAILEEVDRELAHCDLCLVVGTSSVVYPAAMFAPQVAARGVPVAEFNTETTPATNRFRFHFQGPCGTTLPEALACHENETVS
PGC1a acetyl inh: lowers PGC1a acetylation signal in U2OS cells | AlphaScreen anti-acetyl-lysine; with virally co-expressed GCN5 acetyltransferase | inhibition, % at 15.6 µM | 350,000 compounds, 0.17% hits;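 active means every replicate shows inhibition of at least 40%; inconclusive means mean inhibition at least 40% but some replicate below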;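 further: 0% = neutral control wells and 100% = positive control wells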
S100A4 inh HTS: S100A4-myosin IIA interaction inhibition | P26447 | S100A4/TAMRA-MyoIIA peptide fluorescence polarization | inhibition, % at 10.7 µM | 360,000 compounds, 0.14% hits | AID 652163;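 active means mean inhibition of at least 70% across replicates, with every replicate also reaching that level; inconclusive means mean inhibition reaches 70% but some replicates fall short; inactive means mean inhibition below 70%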
Target sequence (P26447 whole entry, looked up): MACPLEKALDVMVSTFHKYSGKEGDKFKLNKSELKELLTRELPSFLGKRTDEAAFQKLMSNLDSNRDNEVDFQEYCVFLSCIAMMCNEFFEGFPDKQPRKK
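Material: S100A4 monomer (human). Medium: Calcium-containing HEPES buffer, pH 7.2. Probe or stimulus: labelled myosin peptide probe, 5 nM. Compound dosing: one concentration per compound. Timing: polarization read 5 min after assay mix addition, stable 5–60 min. Benchmarks: DMSO as neutral control, TFP as positive control.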
Statin myotox sup: protects C2C12 myotubes from simvastatin toxicity; ATP luminescence, 48 h; scaled: DMSO 0, geranylgeraniol control 100; rescue of ATP level, % at 7.49 µM; 330,000 compounds, 0.78% hits; AID 602340;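 active means mean ATP rescue above about 67%, or every replicate alone reaching that limit, limit read from the data, passing the limit was not always enough; inconclusive means no clear call, values can overlap the other calls; inactive means mean under the limit and some replicate under it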;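 further: myotubes were challenged with 10 µM simvastatin during compound exposure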
DENV2 CPE: protects cells from dengue virus 2 cytopathic effect; CPE inhibition, % at 9.99 µM; 350,000 compounds, 1.7% hits; DENV2-infected cells, cytopathic effect rescue, plate reader; in the data active means CPE inhibition above about 20%, passing the limit was not always enough; inconclusive means no clear call, values can overlap the other calls; tested in BHK-21 cells;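 further: 0% = median of neutral control wells and 100% = median of positive control wells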
Active calls of the source: *; ? = inconclusive; . = no result shown; ! = not confirmed by another sample.

SMILES	SIRT5 block	PGC1a acetyl inh	S100A4 inh HTS	Statin myotox sup	DENV2 CPE
C[C@@H]1CCCCO[C@@H](CN(C)C(=O)Cc2ccccc2)[C@H](C)CN([C@H](C)CO)C(=O)c2cc(NS(=O)(=O)c3ccc(F)cc3)ccc2O1	.	-5.4	.	.	-1.5
O=C(Nc1ccc2c(c1)[C@H]1C[C@H](CC(=O)N3CCc4ccccc4C3)O[C@@H](CO)[C@H]1O2)Nc1ccccc1F	.	-4.3	.	-1.0	.
O=C1NC(Cc2ccc(O)cc2)c2nc3ccc(F)cc3c(=O)n2-c2cc3ccccc3cc21 (centres undefined)	28.8*	.	4.9	-7.7	1.0
COc1ccc(N2CCN(C(=O)C3CCN(S(=O)(=O)c4ccc5c(c4)CC(C)N5C(=O)C4CC4)CC3)CC2)cc1 (centres undefined)	0.8	.	-0.1	.	-4.9
O=C(NCC1CC1)[C@H]1[C@H](CO)[C@H]2Cn3c(ccc(-c4cncnc4)c3=O)[C@H]2N1C(=O)NC1CCCC1	-30.0	.	2.9	10.9	-0.1
COc1ccc(CN(C)C[C@H]2Oc3ccc(NC(=O)c4ccncc4)cc3CC(=O)N([C@@H](C)CO)C[C@H]2C)cc1	-5.2	-3.8	3.4	17.9	0.2
Cc1noc(C)c1NC(=O)N(C)C[C@@H]1Oc2cc(C#CCC3CCCC3)ccc2S(=O)(=O)N([C@@H](C)CO)C[C@H]1C	8.1	8.5	1.1	11.7	-6.3
COc1ccc(-c2cc(C3CC3)nc3sc(C#N)c(N)c23)cc1	.	-6.6	.	76.8*	.
COc1ccccc1/C=N/NC(=O)c1ccccc1Cl	-1.0	.	0.3	.	4.6
OCC[C@@H]1C[C@H](O)[C@@H](O)[C@@]2(CCc3ccccc3CO2)O1	.	-0.8	-0.3	6.3	6.8
COC(=O)NC(=C(Cl)Cl)S(=O)(=O)c1ccccc1	.	-42.5	.	147.3*	.
Cc1ccc(S(=O)(=O)N(C)C[C@@H]2OCCCC[C@H](C)Oc3ccc(NS(=O)(=O)c4ccc(Cl)cc4)cc3C(=O)N([C@H](C)CO)C[C@@H]2C)cc1	19.2*	-9.0	-7.4	6.7	1.7
CC(=O)c1ccc(OCc2cn(CC(=O)c3ccc(O)cc3)nn2)c(C)c1	1.0	8.7	0.3	-1.1	-4.4
C[C@H](CO)N1C[C@H](C)[C@H](CN(C)Cc2ccc(C(=O)O)cc2)Oc2cc(/C=C/c3ccccc3)ccc2S1(=O)=O	-0.8	10.7	8.2	-11.6	3.8
O=C(NC[C@H]1N[C@H](CO)[C@@H]1c1ccc(-c2ccccc2)cc1)C1CCC1	.	7.3	.	-12.0	.
CCCC(=O)Nc1ccc2c(c1)C(=O)N(C)[C@@H]1CC[C@@H](CC(=O)NCC(F)(F)F)O[C@@H]1CO2	.	1.8	.	-10.7	4.5
CCOC(=O)C(NC(C)=O)(Nc1ccc(S(=O)(=O)Nc2ncccn2)cc1)C(F)(F)F (centres undefined)	19.0*	1.7	-3.2	.	3.8
COCC(=O)Nc1ccc2c(c1)C(=O)N(C)[C@H]1CC[C@@H](CC(=O)Nc3cn(C)nc3C)O[C@H]1CO2	.	4.0	.	-3.8	-0.5
O=[N+]([O-])c1cccc(NC(=S)N2CCc3ccccc32)c1	1.8	1.1	-6.3	.	69.5*
C[C@@H]1CN([C@H](C)CO)C(=O)c2cc(C3=CCCC3)cnc2O[C@@H]1CN(C)C(=O)Nc1ccc(C(F)(F)F)cc1	-1.0	6.6	-14.5	6.7	32.7*
Cc1cc(C)cc(NC(=O)COC(=O)CCCC2=NS(=O)(=O)c3ccccc3N2)c1	2.2	.	-0.6	.	-0.5
COc1ccccc1-c1cnc2c(c1)C(=O)N([C@H](C)CO)C[C@@H](C)[C@@H](CN(C)Cc1ccccc1)O2	-2.8	-6.8	-8.2	17.0	0.4
COc1ccc(C2=NN(C(=O)CCC(=O)O)C(c3ccc(OC)cc3)C2)cc1 (centres undefined)	21.4*	-4.2	4.1	2.9	2.4
O=C(NC1CC1)c1cccc(NC(=O)c2cc(S(=O)(=O)N3CCOCC3)ccc2Cl)c1	-2.6	.	-4.0	4.9	93.8*
CCOc1ccc(C(C)C)cc1S(=O)(=O)n1ccnc1C	16.7*	-3.2	5.7	4.8	4.3
SMILES	SIRT5 block	PGC1a acetyl inh	S100A4 inh HTS	Statin myotox sup	DENV2 CPE
C[C@@H]1CN([C@H](C)CO)C(=O)c2cccc(NS(=O)(=O)c3cccs3)c2O[C@H]1CN(C)Cc1ccc(Cl)c(Cl)c1	-0.3	10.4	1.5	0.1	41.1*
Cc1noc(C)c1S(=O)(=O)Nc1ccc2c(c1)C(=O)N([C@H](C)CO)C[C@H](C)[C@H](CN(C)S(=O)(=O)c1ccc(F)cc1)O2	-1.9	-6.2	-16.2	-6.2	?
CCc1cc(Cn2nc(-c3ccccc3)cc2C(=O)NCCOC)on1	0.3	.	-3.9	-11.1	17.1
OCC[C@H]1C[C@@H](O)[C@H](O)[C@@]2(CCCO2)O1	-1.5	-1.6	10.1	.	59.0*
O=C(Nc1ccc(-c2nc3ncccc3o2)cc1)c1ccc([N+](=O)[O-])o1	-0.1	.	5.4	226.5*	-3.2
C[C@@H]1CN([C@@H](C)CO)C(=O)c2cc(C#CC3CCCC3)cnc2O[C@H]1CN(C)C(=O)C1CC1	0.2	-3.1	-29.0	-0.9	27.5*
COCCNC(=O)CCC1CCN(Cc2ccc(-c3ccccc3)cc2)CC1	12.4	29.5	-8.0	0.9	48.1*
CCCC#Cc1cnc2c(c1)C(=O)N([C@@H](C)CO)C[C@@H](C)[C@H](CN(C)C(=O)c1ccc3c(c1)OCO3)O2	4.0	-3.0	-10.7	22.7	83.5*
COCCNC(=O)C[C@H]1CC[C@H](NC(=O)NC2CCCC2)[C@H](CO)O1	3.1	-4.5	-9.6	-1.8	-4.5
C[C@H]1CN([C@@H](C)CO)C(=O)c2cccc(N(C)C)c2O[C@@H]1CN(C)Cc1ccc(Cl)c(Cl)c1	-1.2	-10.5	-17.5	94.7*	4.7
C[C@@H]1CN([C@@H](C)CO)C(=O)c2cc(C3=CCCCC3)cnc2O[C@H]1CN(C)C(=O)Nc1cccc(F)c1	0.2	5.4	-2.7	2.4	29.7*!
Cc1cccc(C)c1-n1nnnc1C1(C)CCC(=O)N1Cc1cccnc1 (centres undefined)	.	.	-8.5	.	37.6*
CCCC#Cc1ccc2c(c1)O[C@@H](CN(C)C(=O)COC)[C@@H](C)CN([C@@H](C)CO)S2(=O)=O	-2.0	7.4	-2.3	0.8	17.3
C/C=C/c1ccc2c(c1)[C@H]1[C@H](CCN1S(=O)(=O)c1ccccc1F)[C@H](CO)N2	.	-3.0	.	-47.0	25.5*
CCC(=O)Nc1ccc2c(c1)C(=O)N(C)C[C@@H](OC)[C@H](C)CN(C(=O)COC)[C@H](C)CO2	.	-1.2	-15.8	5.1	-3.7
C[C@@H]1CCCCO[C@@H](CN(C)Cc2ccccc2)[C@@H](C)CN([C@@H](C)CO)C(=O)c2cc(NS(=O)(=O)c3ccc(Cl)cc3)ccc2O1	17.9*	-0.1	-10.4	.	2.8
COc1ccc(C#Cc2ccc3c(c2)O[C@@H](CN(C)C)[C@@H](C)CN([C@H](C)CO)S3(=O)=O)cc1	-6.7	-40.8	2.7	.	30.9
COc1ccc(NC(=O)N2CCC3(CC2)CN(C(=O)C2CCC2)[C@H](CO)c2c3c3ccc(OC)cc3n2C)cc1	1.9	8.0	9.2	.	-2.7
Cc1cc(C(=O)Nc2cccc3c2O[C@H](CN(C)S(C)(=O)=O)[C@@H](C)CN([C@H](C)CO)C3=O)n(C)n1	-1.1	1.1	3.2	.	13.8
C[C@H]1CN([C@@H](C)CO)C(=O)Cc2cc(NC(=O)NC3CCCCC3)ccc2O[C@@H]1CN(C)Cc1ccc(-c2ccccc2)cc1	0.1	-5.0	6.1	31.2	30.8*
